Here are results for six compounds from ChEMBL document CHEMBL1143032, “The concise synthesis of chalcone, indanone and indenone analogues of combretastatin A4” (Bioorg Med Chem, 2007).

Experiment [1] concerns CA46. Nature of the experiment: Growth inhibition of CA46 cells. Format: functional. To be noted: Homo sapiens.
Experiment [2] is described as follows: Inhibition of bovine brain tubulin polymerization. More on the design: species or system Bos taurus. The method, boiled down: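 Tubulin assembly assay. The parameter measured was inhibition of the extent of assembly.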
For experiment [3], the system named is MCF7. Nature of the experiment: Growth inhibition of MCF7 cells after 48 hrs. The experiment is classed as functional. To be noted: Homo sapiens, MCF7, 48 h.

pIC50: −log10 of the molar value.

In general, GI50 refers to the concentration giving 50% growth inhibition. In the case of `COc1ccc(-c2[nH]c3cc(OC)ccc3c2C(=O)c2cc(OC)c(OC)c(OC)c2)cc1`, the GI50 in experiment [1] was determined as 0.045 µM. Usually pIC50 stands for −log10 of the IC50, conventionally taken in molar units. Low readings indicate a high IC50, high ones a low IC50. `COc1ccc(/C=C(\C(=O)c2cc(OC)c(OC)c(OC)c2)c2ccc(OC)cc2)cc1` showed a negative-log IC50 (pIC50) in experiment [2] of 5.18. This compound also had a GI50 in experiment [3] above 1 µM. The compound `COc1ccc(C2=C(C(=O)c3cc(OC)c(OC)c(OC)c3)C(=O)c3cc(OC)c(OC)c(OC)c32)cc1O` gave a pIC50 in experiment [2] of 4.70. Same read-out and setting: the figure for `COc1ccc(C2=C(C(=O)c3cc(OC)c(O)c(OC)c3)c3cc(O)c(OC)cc3C2=O)cc1O` is 4.44.

With `COc1ccc(/C=C(/C(=O)c2cc(OC)c(OC)c(OC)c2)c2ccc(OC)cc2)cc1`, the pIC50 in experiment [2] is 5.60. Also, the concentration for 50% growth inhibition (GI50) in experiment [3] was above 1 µM. In experiment [3], `COc1ccc(/C=C\c2cc(OC)c(OC)c(OC)c2)cc1O` [COMBRETASTATIN A4] showed a concentration for 50% growth inhibition (GI50) of 0.026 µM.
